Only some compounds are listed: those with a hit (about 2.9% of all), similar ones and a draw of the others.
SENP8 block-1 – blocks the human protease SENP8; Q96LD8; purified SENP8, Z-RLRGG-aminoluciferin cleavage, luminescence; inhibition, % at 10 µM; hit rate 1.2% among 330,000; in the data active means inhibition above about 50%
Apaf1 inhib – inhibitors of human Apaf-1 apoptosome; O14727; reconstituted apoptosome caspase-3 activity, DEVD-Rh110 fluorescence; inhibition, % at 20 µM; hit rate 0.71% among 330,000; AID 489030; active means inhibition of at least 40% at 20 µM;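 further: plate controls were DMSO wells for no effect and DEVD-CHO caspase inhibitor wells for full effect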
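System: reconstituted apoptosome with Apaf-1, cytochrome c, caspase-9, procaspase-3, dATP; Signal: Rh110 fluorescence intensity; Schedule: 30 min compound preincubation, 50 min activation, room temperature; Reagent: cytochrome c trigger plus (Z-DEVD)2-Rh110 caspase-3 substrate.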
SENP1 inh – SENP1 (human) catalytic domain inhibition. Q9P0U3. recombinant SENP1 catalytic domain, CyPet-SUMO1-YPet FRET cleavage. inhibition, % at 10 µM. AID 624204. hit rate 0.21% among 360,000;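 active means inhibition at least 30% at 10 µM, raw YFP signal under a set limit, fluorescence ratio 0.5 to 1.5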;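 further: 0% = enzyme with DMSO and 100% = no enzyme wells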
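Test system: hSENP1 catalytic domain, recombinant; Amount: 20 pM final SENP1 enzyme; Medium: Tris pH 8 buffer plus EDTA, NaCl, BME, BSA, NP40, catalase; Schedule: 50 min enzyme reaction, room temperature, light-protected; Technique: FRET fluorescence in CFP and YFP emission channels; Controls: no-enzyme wells low, DMSO-plus-enzyme wells high control.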
SENP8 block-2 – SENP8 (human) protease inhibition | hit rate 0.64% among 360,000 | recombinant SENP8, Nedd8 substrate fluorescence | inhibition, % at 20 µM; in the data active means inhibition mostly above about 40%, no sharp cut-off; inactive means mostly below about 27%
SENP7 block – inhibitors of human SENP7 protease; recombinant SENP7, Z-RLRGG-aminoluciferin luminescence, 40 min; Q9BQF6; inhibition, % at 5 µM; hit rate 1.5% among 330,000;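 active means inhibition above about 50% at the single test dose, limit read from the data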;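 further: plate controls were DMSO with enzyme for no effect and no enzyme buffer wells for full effect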
SENP6 inh – SENP6 protease inhibition; Q9GZR1; Recombinant SENP6 catalytic domain, aminoluciferin luminescence; inhibition, % at 10 µM; hit rate 1.8% among 330,000;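 active means inhibition above about 50% at the single tested dose, limit read from the data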;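 further: plate controls were DMSO wells with enzyme for no effect and DMSO wells lacking enzyme for full effect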
SENP8 inh conf – SENP8 (human) inhibition, single concentration confirmation | hit rate 15% among 1,400 | AID 624319 | inhibition, % at 25 µM | purified SENP8, Nedd8-AMC/pro-Nedd8 cleavage fluorescence, 30 min | shares compounds with SENP8 block-2; in the data active means inhibition mostly above about 39%, no sharp cut-off; inactive means mostly below about 34%
* = called active by the depositor; / = no result shown; ! = a repeat was not active.

SMILES | SENP8 block-1 | Apaf1 inhib | SENP1 inh | SENP8 block-2 | SENP7 block | SENP6 inh | SENP8 inh conf
CCCCn1c(N)c(N(CCOC)C(=O)C2CC(=O)N(c3cccc(SC)c3)C2)c(=O)[nH]c1=O (stereo unspecified) | 5 | 3 | 0 | -4 | 3 | -10 | /
Cc1ccc(-n2nc3c(N4CCC(C(=O)NCc5ccccc5C)CC4)nnc(C)c3c2C)cc1 | -9 | 34 | -6 | -356 | 10 | -8 | /
O=C(Nc1ccc(Cl)cc1)c1csc([C@@H]2O[C@H](CO)[C@@H](O)[C@H]2O)n1 | / | / | -1 | 5 | / | / | /
CCOC(=O)N1CCN(C(C(=O)NC2CCCC2)c2cccc(OC)c2OC)CC1 (stereo unspecified) | / | / | -7 | 13 | / | / | /
COC(=O)c1sc(NC(=O)c2ccc([N+](=O)[O-])o2)c(C#N)c1C | -1 | -5 | -2 | 42* | 11 | 3 | 12
O=C(CCCCCNC(=O)N1CCn2c1nc1ccccc12)N[C@@H](Cc1ccccc1)C(=O)O | 4 | -3 | 2 | 47* | 2 | 2 | 12
C#CCOCCOCCOCCNc1nc(N2CCN(C(=O)[C@H](CCCCN)n3cc(CN)nn3)CC2)nc(N2CCN(C(=O)[C@H](CCCCN)n3cc([C@@H](N)CC(N)=O)nn3)CC2)n1 | / | / | 1 | 40* | / | / | 34
O=C(O)c1ccc(N/N=C/C=C/c2ccc([N+](=O)[O-])o2)cc1 | -7 | 7 | 78* | 45* | 6 | 27 | 28
Cn1c(=O)c2c(nc(NCc3ccccc3)n2C)n(C)c1=O | -3 | 1 | 2 | 10 | -4 | 1 | /
Cn1cccc1CNC(=S)Nc1ccccc1Cl | -4 | -22 | 1 | 40* | -8 | -16 | 13
O=C(Cc1cc(=O)[nH][nH]1)N/N=C/C=C/c1ccccc1 | 1 | 48*! | 0 | 44* | 4 | 4 | 34
CCN1C(=S)SC(=O)C1=C1C=C(C)OC(C)=C1 | -20 | 4 | -61 | 48* | -4 | -14 | 6
COC(=O)C1=C(C)N(C2CCCCC2)C(=O)C1 | 4 | -4 | 3 | 42* | 4 | 1 | 6
O=C1CCC(C(=O)O)N1 (stereo unspecified) | 3 | -10 | 2 | 52* | -2 | -16 | 17
CC(C)C(=O)Nc1nc(-c2ccc([N+](=O)[O-])cc2)cs1 | -8 | 6 | 2 | 10 | -3 | -14 | /
CCCc1ccc(OCc2ccc(C(=O)NN)o2)c(OC)c1 | 0 | 5 | 2 | 20 | -5 | -1 | /
COC(=O)Nc1ccc(S(=O)(=O)NC2CCS(=O)(=O)C2)cc1 (stereo unspecified) | 6 | -30 | 1 | 45* | 6 | 20 | 32
CCOC(=O)C1(CC2CCCCO2)CCN(Cc2cn[nH]c2-c2cccc(F)c2)CC1 (stereo unspecified) | -8 | -6 | 2 | 45* | -3 | -9 | 15
N#C/C(=N\O)c1nc2ccccc2s1 | -13 | 12 | -23 | 7 | -8 | -19 | /
Cc1ccc(/C=C/C(=O)c2ccc(O)cc2)cc1 | 63* | -2 | 1 | 42* | 59* | 86* | 1
Cn1c(CNC(=O)C(Cc2ccccc2)NC(=O)c2cccc(F)c2)cc(=O)n(C)c1=O (stereo unspecified) | -16 | 1 | 2 | 1 | -17 | -10 | /
COc1ccc(C(=O)C(CCCCC(CN(C)C)C(=O)c2ccc(OC)cc2)CN(C)C)cc1 (stereo unspecified) | 0 | -6 | 1 | 42* | -1 | -10 | 12
CN(CC(=O)NCCc1ccc(S(N)(=O)=O)cc1)CC(=O)Nc1ccccc1C(F)(F)F | 0 | 6 | 0 | 7 | 10 | 13 | /
COC(=O)c1ccc(NC(=O)C2CCCN2S(=O)(=O)c2ccc(OC)cc2)cc1 (stereo unspecified) | 4 | 0 | 2 | 41* | 1 | -4 | 16
O=[N+]([O-])c1cc(C(F)(F)F)cc([N+](=O)[O-])c1NN=C1CCCCC1 | -4 | 7 | 5 | 42* | 6 | 4 | 9
SMILES | SENP8 block-1 | Apaf1 inhib | SENP1 inh | SENP8 block-2 | SENP7 block | SENP6 inh | SENP8 inh conf
CCCCc1ccc(NC(=S)Nc2ccc(Nc3ccc(OC)cc3)cc2)cc1 | -13 | -5 | 0 | 42* | 4 | -17 | 22
Cc1ccc(Sc2ccc(/C=N/O)cc2[N+](=O)[O-])cc1 | -13 | 12 | 4 | 42* | 4 | 7 | 17
CC(=O)Oc1cccc(/C=C2\C=C(c3ccc(C)cc3)OC2=O)c1 | -12 | -9 | -80 | -63 | -4 | 3 | /
COc1ccccc1NS(=O)(=O)c1ccc(N/N=C/c2c(C)nn(-c3ccccc3)c2N2CCCC2)c([N+](=O)[O-])c1 | 2 | 8 | 4 | 45* | 10 | 23 | 16
Nc1c(N2CCOCC2)cc(Cl)c2nonc12 | 13 | 14 | 6 | 2 | 21 | 23 | /
O=C1Cc2ccccc2C(=O)N1c1ccc(F)cc1Cl | 21 | 29 | -29 | 72* | 19 | 49 | 50*
C[N+]1(C)CCC(=C2c3ccccc3CC(=O)c3sccc32)CC1 | 3 | 57* | -3 | 75* | 14 | 36 | 56*
c1ccc(COc2ncnc3c2ncn3CCCN2CCN(c3ncccn3)CC2)cc1 | / | / | 0 | -10 | / | / | /
O=C1CC(=Nc2ccc([N+](=O)[O-])cc2)NN1c1c(Cl)cc(Cl)cc1Cl | / | / | 3 | 95* | / | / | 71*
O=C(NCCCCc1ccccc1)c1cccc(NC(=O)C2CCCC2)c1 | / | / | 0 | 0 | / | / | /
CC(C)n1nnnc1-c1cccc(Cl)c1 | 2 | -2 | 2 | 20 | 17 | 7 | /
CCN(C(=O)CSc1cccc[n+]1[O-])C1CCCCC1 | 15 | -9 | 2 | 2 | 0 | 0 | /

Screens from PubChem BioAssay.
